# According to publication PMC8591627 (ACS infectious diseases, 2021):
# Tests used:
# [1] = test system: LAC yceI::Tn azoR4 pCM28_azoR; assay: MIC; type: cell-based, Staphylococcus aureus
# Method in brief: (§1)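 Overnight cultures were grown in 5 mL Mueller-Hinton at 37 °C with shaking at 200 rpm. They were diluted 1/1000 into 96-well plates holding serial dilutions of test compound in Mueller-Hinton broth. Plates were sealed against drying and incubated statically at 37 °C for 18 h before reading. All strains are isogenic and in the LAC background.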
# LAC yceI::Tn = assay: MIC; type: cell-based, Staphylococcus aureus; details: genotype yceI::Tn, LAC background
# Method in brief: as §1
# LAC yceI::Tn azoR4 = assay: MIC; type: cell-based, Staphylococcus aureus; details: genotype yceI::Tn azoR4
# LAC yceI::Tn azoR1 = assay: MIC; type: cell-based, Staphylococcus aureus
# Method in brief: as §1
# MRSA culture = assay: Time-kill curve; type: cell-based, Staphylococcus aureus
# [2] = test system: S. aureus LAC pLL39_yceI1; assay: MIC; type: cell-based, Staphylococcus aureus; details: genotype pLL39_yceI1, LAC background
# [3] = test system: S. aureus LAC yceI::Tn pLL39_yceI; assay: MIC; type: cell-based, Staphylococcus aureus; details: genotype yceI::Tn pLL39_yceI, LAC background
# MRSA strain LAC = assay: Selection of spontaneous resistant mutants, frequency; type: cell-based, Staphylococcus aureus; details: 8x MIC, 3 d incubation
# S. aureus (ATCC 43300) [4] = assay: Membrane depolarization assay; type: cell-based, Staphylococcus aureus; details: 4.5x MIC, 10 min; positive control sodium deoxycholate
# Method in brief: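 ATCC 43300 was grown from a single colony in Mueller-Hinton to OD600 0.5, then loaded with DiBAC4 (final 20 μg/mL) for 5 min. Bacteria plus dye received test compound at 4.5x MIC; controls were no addition (negative) and 0.05% w/v sodium deoxycholate (positive). Fluorescence (ex 490/em 510 nm) was read every 5 s for 10 min, in triplicate.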
# [5] = test system: S. aureus LAC yceI::Tn pLL39; assay: MIC; type: cell-based, Staphylococcus aureus; details: genotype yceI::Tn pLL39, LAC background
# LAC yceI::Tn azoR2 pCM28 = assay: MIC; type: cell-based, Staphylococcus aureus
# Method in brief: as §1
# [6] = test system: LAC yceI::Tn azoR2 pCM28_azoR; assay: MIC; type: cell-based, Staphylococcus aureus
# Method in brief: as §1
# LAC azoR::Tn = assay: MIC; type: cell-based, Staphylococcus aureus; details: genotype azoR::Tn, LAC background
# Method in brief: as §1
# LAC yceI::Tn azoR3 pCM28 = assay: MIC; type: cell-based, Staphylococcus aureus
# Method in brief: as §1
# [7] = test system: LAC yceI::Tn azoR3 pCM28_azoR; assay: MIC; type: cell-based, Staphylococcus aureus
# Method in brief: as §1
# LAC yceI::Tn azoR1 pCM28 = assay: MIC; type: cell-based, Staphylococcus aureus
# Method in brief: as §1
# LAC yceI::Tn pCM28_azoR = assay: MIC; type: cell-based, Staphylococcus aureus
# Method in brief: as §1
# VRSA strains = assay: MIC versus VRSA clinical isolates; type: cell-based, Staphylococcus aureus; details: five clinical isolates of VRSA
# LAC yceI::Tn azoR4 pCM28 = assay: MIC; type: cell-based, Staphylococcus aureus
# Method in brief: as §1
# LAC = assay: MIC; type: cell-based, Staphylococcus aureus; details: genotype LAC
# Method in brief: as §1
# MRSA COL strain = assay: Mouse peritonitis-sepsis model; type: in vivo, Staphylococcus aureus; details: single dose 24 mg/kg intraperitoneal, 1 h post-infection
# S. aureus LAC pLL39_yceI = assay: MIC; type: cell-based, Staphylococcus aureus; details: genotype pLL39_yceI, LAC background
# [8] = test system: S. aureus LAC yceI::Tn pLL39_yceI3; assay: MIC; type: cell-based, Staphylococcus aureus; details: genotype yceI::Tn pLL39_yceI3, LAC background
# S. aureus (ATCC 43300) [9] = assay: Nitric oxide release assay, DAF-FM diacetate; type: cell-based, Staphylococcus aureus; details: 100 μM, over 2 h; positive control DEA-NONOate
# Method in brief: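 ATCC 43300 in Mueller-Hinton medium at OD600 0.2 was loaded with 10 μM DAF-FM diacetate for 30 min in the dark. Cells were then exposed to 100 μM test compound or 100 μM DEA-NONOate for 120 min. Controls were medium alone, bacteria alone, and bacteria with dye. Fluorescence (ex 495/em 515 nm) was read in triplicate.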
# [10] = test system: S. aureus LAC yceI::Tn pLL39_yceI1; assay: MIC; type: cell-based, Staphylococcus aureus; details: genotype yceI::Tn pLL39_yceI1, LAC background
# [11] = test system: LAC yceI::Tn azoR1 pCM28_azoR; assay: MIC; type: cell-based, Staphylococcus aureus
# Method in brief: as §1
# Vero cells = type: cell-based; details: 72 h
# VISA strains = assay: MIC versus VISA clinical isolates; type: cell-based, Staphylococcus aureus; details: six clinical isolates of VISA
# [12] = test system: S. aureus LAC yceI::Tn pLL39_yceI2; assay: MIC; type: cell-based, Staphylococcus aureus; details: genotype yceI::Tn pLL39_yceI2, LAC background
# LAC pEPSA5_azoR = assay: MIC; type: cell-based, Staphylococcus aureus; details: cultured with 1% xylose
# Method in brief: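 pEPSA vector strains were cultured with 1% xylose for induction. Overnight Mueller-Hinton cultures (37 °C, 200 rpm) were diluted 1/1000 into serial dilutions of test compound in Mueller-Hinton broth in 96-well plates. Plates were incubated statically at 37 °C for 18 h. Values are representative of three independent experiments.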
# [13] = test system: S. aureus LAC pLL39_yceI2; assay: MIC; type: cell-based, Staphylococcus aureus; details: genotype pLL39_yceI2, LAC background
structure (smiles),measurement,setting,value
O=C(Nc1cc(Cl)cc2cccnc12)c1ccc([N+](=O)[O-])s1 [JSF-3151],MIC,[1],1.5 µg/mL
same,MIC,LAC yceI::Tn,0.78 µg/mL
same,MIC,LAC yceI::Tn azoR4,25 µg/mL
same,MIC shift versus yceI::Tn parental strain,LAC yceI::Tn azoR1; azoR1 (Trp100stop),15 fold
same,MIC,LAC yceI::Tn azoR1; genotype yceI::Tn azoR1,12 µg/mL
same,time to sterilize a MRSA culture,MRSA culture; 1x MIC,≤ 4 h
same,speed of sterilization relative to vancomycin,MRSA culture; both at 1x MIC,more than six times faster than vancomycin
same,MIC,[2],50 µg/mL
same,MIC,[3],1.6 µg/mL
same,frequency of resistant mutants,MRSA strain LAC,6 x 10^−8
same,membrane depolarization (DiBAC4 fluorescence),S. aureus (ATCC 43300) [4],failed to compromise the cell membrane
same,MIC,[5],0.78 µg/mL
same,MIC,LAC yceI::Tn azoR2 pCM28,25 µg/mL
same,MIC,[6],1.5 µg/mL
same,MIC,LAC azoR::Tn,50 µg/mL
same,MIC,LAC yceI::Tn azoR3 pCM28,>50 µg/mL
same,MIC,[7],1.5 µg/mL
same,MIC,LAC yceI::Tn azoR1 pCM28,>50 µg/mL
same,MIC,LAC yceI::Tn pCM28_azoR,0.78 µg/mL
same,MIC versus VRSA compared to MRSA,VRSA strains,even greater potency
same,MIC,LAC yceI::Tn azoR4 pCM28,25 µg/mL
same,MIC,LAC,1.5 µg/mL
same,mice surviving 3 d post-administration,MRSA COL strain,2 out of 12
same,survival 3 d post-administration,MRSA COL strain,16.7%
same,MIC,S. aureus LAC pLL39_yceI,6.2 µg/mL
same,MIC,[8],50 µg/mL
same,intrabacterial NO• release (DAF-FM),S. aureus (ATCC 43300) [9],neither DAF-FM (over 2 h) nor the Griess reagent (over 48 h) evidenced NO• production
same,MIC,[10],50 µg/mL
same,half-life t1/2 in mouse liver microsomes,,1.46 min
same,MIC,[11],3.1 µg/mL
same,Vero cell CC50,Vero cells,> 50 µg/mL
same,CC50,Vero cells; read-out: Vero cell CC50,> 150 µM
same,MIC versus VISA compared to MRSA,VISA strains,even greater potency
same,MIC,[12],50 µg/mL
same,MIC,LAC pEPSA5_azoR,0.39 µg/mL
same,MIC,[13],50 µg/mL
